# According to PubChem BioAssay:
# Activity calls are given as the source filed them.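 Rule for the calls, unless noted: active = viability loss from added drug above about 55%, and viability with drug at most 40%, in both replicates (limit read from the data, passing the limit was not always enough); inconclusive = both conditions met in only one replicate; inactive = neither replicate meets both conditions.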
# Assays:
# [1] = HUVEC growth inhibition – cell-based, human, primary screen (AID 575;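 active = viability at or below 30% in both replicate assays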;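 note: 100% = median of untreated cell wells with 0.1% DMSO on each plate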); settings: HUVEC proliferation, CellTiter-Glo luminescence, 72 h; at 10 µM; stronger effect = lower value
# In short: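 Assay system: primary human umbilical vein endothelial cells / Buffer or medium: endothelial basal medium with 2% FBS plus growth supplements / Compound dosing: one dose, 10 µM final, 0.1% DMSO / Timing: 72 h treatment at 37 °C / Signal: CTG luminescence / Benchmarks: 32 DMSO-only cell-control wells (high), 32 MePR drug-control wells (low) per plate / Plate: collagen-coated 384-well format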
# [2] = H69AR cell proliferation blockers – human, duplicate replicates, primary screen (AID 580;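 active = viability at or under a set limit in both replicates, limit being median viability minus 3 SD, cut at about 48% in these data, passing the limit was not always enough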;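 note: 100% = mean luminescence of untreated wells and 0% = no signal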); settings: H69AR lung tumor cells viability, ATP luminescence, 72 h; at 10 µM; stronger effect = lower value
# [3] = MRP1 drug-resistance reversers in H69AR cells – cell-based, doxorubicin co-treatment, pilot screen (AID 601); settings: CellTiter-Glo, 72 h, at 10 µM; for differential viability (reversal): stronger effect = higher value
# [4] = yeast transport mutant growth inhibition pilot in 384-well plates, post-Golgi transport modulator project (AID 636; in the data active = inhibition above about 31%); settings: absorbance 615 nm, about 18 h, stronger effect = higher value
# [5] = growth suppression of yeast trafficking mutant, preliminary HTS, modulators of trafficking downstream of Golgi apparatus project, 1536-format plate, OD 615 nm (AID 637; in the data active = inhibition above about 30%); settings: yeast transport mutant growth, absorbance 615 nm, 18 h; stronger effect = higher value
# [6] = H69AR cells + 2 uM doxorubicin, measured here: viability with 2 uM doxorubicin, stronger effect = lower value
# [7] = H69AR cells, compound alone cytotoxicity
SMILES,viability [1],viability [2],differential viability (reversal) ([3]; H69AR cells + 2 uM doxorubicin),"viability [3, 6] [%]","viability [3, 7] [%]",inhibition [4],inhibition [5]
CN(CC(=O)Nc1ccccc1Cl)C(=O)COC(=O)CNC(=O)c1ccc(Br)o1,95.4% (inactive),104% (inactive),14.3% (inactive),89.5,104,0.39% (inactive),5.4% (inactive)
Nc1nc(SCc2ccc(Cl)cc2Cl)n[nH]1,85.8% (inactive),92.5% (inactive),4.17% (inactive),88.3,92.5,-7.47% (inactive),0.79% (inactive)
Nc1ccc(Sc2nnnn2-c2ccccc2)c(Cl)c1,101% (inactive),92% (inactive),-9.96% (inactive),102,92,-6.32% (inactive),-2.06% (inactive)
CCOC(=O)c1c(NC(=O)c2ccoc2C)sc2c1CCC2,93.3% (inactive),78.9% (inactive),-9.7% (inactive),88.6,78.9,-3.82% (inactive),0.95% (inactive)
Cc1c(N(C)C)nc2ccccc2c1N,83.8% (inactive),84.4% (inactive),-5.31% (inactive),89.7,84.4,-4% (inactive),2.54% (inactive)
CSC1=C(C#N)C(c2ccc(C)cc2)C2=C(CCCC2=O)N1 (stereo not given),91.3% (inactive),77.6% (inactive),10.1% (inactive),67.5,77.6,-2.99% (inactive),-0.95% (inactive)
COC(=O)Cn1c(=O)c2c(nc(Br)n2CC(=O)OC)n(C)c1=O,91.6% (inactive),86.5% (inactive),6.83% (inactive),79.7,86.5,-4.53% (inactive),-0.79% (inactive)
COc1cccc(CN(C(=O)c2cc3ccccc3oc2=O)C2CC2)c1,99.1% (inactive),102% (inactive),5.67% (inactive),96.1,102,-0.13% (inactive),0% (inactive)
COc1ccc(CN(C(=O)CSc2nnc(-c3ccccc3F)o2)c2ccc(F)cc2)cc1,101% (inactive),101% (inactive),2.2% (inactive),98.8,101,-5.2% (inactive),2.7% (inactive)
O=C(Nc1ncnc2sc3c(c12)CCCCC3)c1ccco1,91.5% (inactive),73.8% (inactive),-0.73% (inactive),74.5,73.8,-2.08% (inactive),3.65% (inactive)
CCCCOc1ccc(C(=O)N2CCC(C)CC2)cc1,111% (inactive),104% (inactive),17.9% (inactive),85.7,104,-3.2% (inactive),0.48% (inactive)
Cc1nn(Cc2ccccc2Cl)c(C)c1NC(=O)C1C2CCC(O2)C1C(=O)O (stereo not given),93.8% (inactive),90.9% (inactive),3.11% (inactive),87.8,90.9,-1.97% (inactive),-7.14% (inactive)
COC(=O)c1[nH]c2c(c1C)C(=O)CC(c1cccs1)C2 (stereo not given),44.9% (inactive),36.7% (active),-39.3% (inactive),76,36.7,-6.05% (inactive),4.13% (inactive)
Cc1nn(CC(O)Cn2c3c(c4ccccc42)CCN(C)C3=O)c(C)c1Br (stereo not given),52.8% (inactive),69.8% (inactive),-12.1% (inactive),81.9,69.8,-4% (inactive),-2.54% (inactive)
N#CC1=C(SCc2ccccc2)NC(=O)C(C#N)C12CCCC2 (stereo not given),72.7% (inactive),83.1% (inactive),-9.75% (inactive),92.9,83.1,-5% (inactive),1.9% (inactive)
O=C(CCN1CCN(CCO)CC1)Nc1ccc(OCc2ccccc2)cc1,76.5% (inactive),88.9% (inactive),6.03% (inactive),82.9,88.9,-2.6% (inactive),-6.67% (inactive)
CCS(=O)(=O)N1CCC(C(=O)N2CCOCC2)CC1,92.1% (inactive),98.5% (inactive),-1.11% (inactive),99.6,98.5,-0.52% (inactive),-0.16% (inactive)
Cc1ccc(NC(=O)COc2nc(C)cs2)cc1,97.5% (inactive),91.5% (inactive),3.88% (inactive),87.6,91.5,-3.64% (inactive),2.7% (inactive)
COc1ccc(-c2nn3c(-c4cccc(C)c4)nnc3s2)cc1OC,51.1% (inactive),35.2% (active),-44% (inactive),79.2,35.2,-0.4% (inactive),-4.13% (inactive)
Cn1cnc2c1c(=O)n(Cc1cccc(Br)c1)c(=O)n2C,90.3% (inactive),86.9% (inactive),4.32% (inactive),82.6,86.9,-4% (inactive),5.24% (inactive)
